The list is not random: actives were taken first. Their share in the collection is about 3.4%.
ANO1 activ: activates or potentiates the mouse TMEM16A chloride channel. Q8BHY3. HEK293 TMEM16A/YFP-H148Q/I152L, iodide quench fluorescence; active compounds read low. B-score at 10 µM. 340,000 tested, 0.3% active. AID 623877;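 active = fluorescence-ratio B-score plate-corrected deviation score at least 3 library SD below zero, with starting fluorescence score within 5 deviations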;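 note: channel opened by trigger with iodide after compound preincubation; score built on the fluorescence ratio of max minus min over baseline; more negative score means more quench and so TMEM16A activation or potentiation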
VIM-2 inh: inhibitors of Pseudomonas aeruginosa VIM-2 metallo-beta-lactamase; purified VIM-2, nitrocefin hydrolysis, epi-absorbance fluorescence; inhibition, % at 5.6 µM; 290,000 tested, 0.89% active;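 active = inhibition above the mean of all tested compounds plus 3 SD, cutoff set per screening run, cut at about 7.5% in these data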;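 note: red hydrolysis product quenches plate fluorescence so inhibitors raise well fluorescence; 0% = enzyme with DMSO and 100% = DMSO without enzyme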
IMP-1 inh: inhibitors of Pseudomonas aeruginosa IMP-1 metallo-beta-lactamase | purified IMP-1, nitrocefin hydrolysis, epi-absorbance fluorescence | inhibition, % at 5.6 µM | 290,000 tested, 0.45% active;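 active = inhibition above the mean plus 3 SD of all compounds in the same screening run, cut at about 4.5% in these data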;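 note: 0% = IMP-1 with DMSO and 100% = DMSO wells lacking enzyme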
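System – purified recombinant IMP-1 beta-lactamase · Input – IMP-1 dispensed at 0.2 nM · Timing – 15 min preincubation plus 25 min reaction at 25 °C · Signal – Epi-absorbance fluorescence, 480 nm excitation, 530 nm emission · Measure – percent IMP-1 inhibition derived from blank-referenced optical density · Controls – Enzyme-plus-DMSO low control, enzyme-free DMSO high control · Replication – singlicate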
CHT allo act: allosterically activates the human high affinity choline transporter. B-score at 10 µM. Q9GZV3. CHT-expressing cells, membrane potential dye, choline EC20; active compounds read high; LV-AA mutant CHT in HEK293 cells. 310,000 tested, 0.49% active;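 active = initial fluorescence not abnormally high and integrated response B-score, plate-corrected, over 3 SD above library mean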
Target sequence (Q9GZV3 whole entry, looked up): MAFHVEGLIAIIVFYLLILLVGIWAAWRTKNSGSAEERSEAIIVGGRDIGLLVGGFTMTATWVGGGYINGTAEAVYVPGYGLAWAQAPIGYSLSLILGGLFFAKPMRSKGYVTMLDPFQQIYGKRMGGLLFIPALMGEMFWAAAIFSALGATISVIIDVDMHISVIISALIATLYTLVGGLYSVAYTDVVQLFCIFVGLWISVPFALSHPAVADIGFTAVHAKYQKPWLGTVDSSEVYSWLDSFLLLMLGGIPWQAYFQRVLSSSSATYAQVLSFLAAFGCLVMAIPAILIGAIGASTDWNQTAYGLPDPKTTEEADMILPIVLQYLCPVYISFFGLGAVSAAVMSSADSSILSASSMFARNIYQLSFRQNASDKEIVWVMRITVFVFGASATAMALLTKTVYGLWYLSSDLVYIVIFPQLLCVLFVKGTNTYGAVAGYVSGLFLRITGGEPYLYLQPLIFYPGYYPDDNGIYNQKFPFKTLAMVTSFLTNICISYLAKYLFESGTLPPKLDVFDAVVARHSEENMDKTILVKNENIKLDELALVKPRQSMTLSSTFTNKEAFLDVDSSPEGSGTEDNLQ
CHT block: inhibits the human high affinity choline transporter; CHT-expressing cells, membrane potential dye, choline response; active compounds read low; AID 488975; 310,000 tested, 0.86% active; Q9GZV3; B-score at 10 µM;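 active = B-score over 3 SD under the library average, and starting fluorescence ratio not unusually high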;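 note: choline stimulus applied at its EC90 after an EC20 pre-addition; B-score computed on integrated fluorescence ratio after choline addition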
TMEM16A inh: mouse TMEM16A channel inhibition, primary screen; Q8BHY3; HEK293 TMEM16A/YFP iodide influx fluorescence, ionomycin; normalized B-score (activity score, 25-100; higher = stronger inhibition) at 10 µM; 310,000 tested, 1.2% active; AID 588511;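 active = ratio plate-corrected score three or more library SD toward inhibition, starting fluorescence score within five deviations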;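 note: score derived from kinetic fluorescence span divided by baseline fluorescence per well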
TMEM16A reconf: TMEM16A (mouse) chloride channel inhibition, re-confirmation. AID 652189. shares compounds with TMEM16A inh. HEK293 TMEM16A/YFP-H148Q, iodide quench fluorescence; ionomycin added to raise cell calcium. inhibition, % at 10 µM. 2,300 tested, 39% active;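 active = mean duplicate percent inhibition, scaled so buffer wells are 0 and the reference blocker 100, over three buffer SD above buffer mean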
HEK293 Ca mobil: calcium mobilization counter-screen hit for TMEM16A inhibitor series. shares compounds with TMEM16A inh. TMEM16A/YFP HEK293, Fluo4 calcium mobilization. calcium response (% of ionomycin), % at 10 µM. 2,300 tested, 2% active. AID 652231;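 active = duplicate-averaged calcium signal over 20% of the ionomycin maximum, relative to buffer baseline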;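 note: each well's signal is peak minus trough fluorescence divided by its pre-addition baseline; 0% = buffer wells and 100% = ionomycin wells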
YFP-HEK293 quench: counter-screen for TMEM16A inhibitors: effect in parental YFP-HEK293 cells | AID 652233 | 2,300 tested, under 10 active | YFP ratio F(max-min)/F0 at 10 µM | iodide YFP quench, ionomycin | shares compounds with TMEM16A inh;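 active = yellow fluorescent protein signal ratio exceeding the buffer control mean by over 5 SD of those controls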;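 note: ratio is mean of duplicate wells from kinetic YFP trace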
ClC-1 inh: selectivity of TMEM16A inhibitors: inhibition of rat ClC-1 chloride channel | shares compounds with TMEM16A inh | CHO ClC-1-YFP, iodide influx fluorescence quench; iodide control reads 0, buffer control 100 | ratio percent, % at 10 µM | 2,300 tested, under 10 active | AID 652236;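 active = duplicate-mean ratio percent above the mean of iodide-only control wells, which defines zero, plus 5 of their SD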;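 note: higher percent means stronger block of ClC-1 iodide influx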
* hit, by the source's call; i = inactive; x = no result given.

SMILES	ANO1 activ	VIM-2 inh	IMP-1 inh	CHT allo act	CHT block	TMEM16A inh	TMEM16A reconf	HEK293 Ca mobil	YFP-HEK293 quench	ClC-1 inh
O=C(COc1ccccc1F)NCC(c1ccco1)N1CCCC1 (configuration not stated)	i	1	-4	i	i	i	x	x	x	x
CC1CCN(S(=O)(=O)c2cccc(C(=O)O)c2)CC1	i	-3	-5	i	i	100*	i	i	-0.99	-6
Cc1cc(NC(=O)Nc2cc(Cl)sc2Cl)no1	i	2	0	i	i	i	x	x	x	x
Cc1ccc(C2(SCC(N)C(=O)O)c3ccccc3-c3ccccc32)cc1 (configuration not stated)	i	x	x	x	x	x	x	x	x	x
CC(=O)c1ccc(OC(=O)c2nc(-c3ccccc3)oc2C)cc1	i	-3	-5	i	i	i	x	x	x	x
O=S(=O)(Nc1nc2ccccc2nc1OCC(F)(F)F)c1cccs1	i	-1	-4	i	i	25*	i	i	-0.95	-1
O=C(CCCN1C(=O)NC2(CCCC2)C1=O)Nc1cccc(S(=O)(=O)N2CCOCC2)c1	i	x	x	x	x	x	x	x	x	x
CCOC(=O)c1ccccc1N/C=C/C(=O)c1ccccc1	i	4	1	i	i	100*	i	i	-1.1	-11
CC(C)Nc1ccc(Cl)cc1[N+](=O)[O-]	x	4	0	i	i	i	x	x	x	x
O=C(Nc1ccc(F)cc1)N1CCN(c2ccc3nnc(-c4ccc(F)cc4)n3n2)CC1	i	3	-2	i	i	i	x	x	x	x
COc1ccc(CN2CCC(C(=O)Nc3ccc(Oc4ccccc4)nc3)CC2)cc1F	i	-1	-3	i	i	25*	i	i	-1	-12
CC(=O)Nc1ccc(S(=O)(=O)Nc2cccc(-c3nc4ccccc4o3)c2)cc1	i	-1	1	i	i	100*	i	i	-0.96	-11
CC(C(=O)N1CCN(c2ccccc2)CC1)N1C(=O)C2CC=CCC2C1=O (configuration not stated)	i	-3	-3	i	i	25*	i	i	-1	-15
Cc1ccc(NC(=O)CN2C(=O)COc3ccc(C)cc32)nc1	i	-3	-2	i	i	25*	i	i	-0.89	-18
COc1ccc(CCN2C(=O)CSC2=Nc2ccc(C(C)C)cc2)cc1OC	i	-1	-2	i	i	100*	53%*	i	-0.94	-28
Cc1nc(-c2cccc(NC(=O)COc3ccc(Cl)cc3)c2)cs1	i	-3	-3	i	i	25*	i	i	-1.1	-5
COc1ccc(NC(=O)CN(C)S(=O)(=O)c2cnc[nH]2)cc1Cl	i	0	0	i	i	i	x	x	x	x
CCCOC(=O)c1ccc(-c2c(C)noc2-c2ccc(OC)cc2O)o1	i	-3	-1	i	i	100*	i	i	-1.2	-20
COc1cc(CN2CCN(c3ncccn3)CC2)cc(OC)c1	i	-2	-2	i	i	i	x	x	x	x
